These results are taken from PubChem BioAssay.

Molecules are shown by their SMILES. The source made the active and inactive calls.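 Rule for the calls, unless noted: active = viability at or below 10% of carrier control in both of two separate runs; inconclusive = viability at or below 10% in only one of the two runs; inactive = the rest.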

Experiment [1] in a line: Her2 expression decrease, cell viability multiplex – SKBR3 breast tumor cells, AlphaScreen, ATP viability, primary screen (AID 461;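 active = Her2 level under about 52% in both replicate screens, with viability over 70% of control, limit read from the data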;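 for Her2 level: lower value means less Her2 protein in the cells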;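 for viability: percent of carrier control wells set as 100% viability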). The settings on record: SKBR3 Her2 protein level, 18-24 h, measured here: SKBR3 viability, ATP luminescence, at 10 µM.
The target of experiment [2] is Receptor tyrosine-protein kinase erbB-2 (Homo sapiens) (UniProt P04626). The experiment is described as above. The settings on record: 18-24 h, at 10 µM, stronger effect = lower value.
Receptor tyrosine-protein kinase erbB-2 (Homo sapiens), sequence (P04626 whole entry, looked up): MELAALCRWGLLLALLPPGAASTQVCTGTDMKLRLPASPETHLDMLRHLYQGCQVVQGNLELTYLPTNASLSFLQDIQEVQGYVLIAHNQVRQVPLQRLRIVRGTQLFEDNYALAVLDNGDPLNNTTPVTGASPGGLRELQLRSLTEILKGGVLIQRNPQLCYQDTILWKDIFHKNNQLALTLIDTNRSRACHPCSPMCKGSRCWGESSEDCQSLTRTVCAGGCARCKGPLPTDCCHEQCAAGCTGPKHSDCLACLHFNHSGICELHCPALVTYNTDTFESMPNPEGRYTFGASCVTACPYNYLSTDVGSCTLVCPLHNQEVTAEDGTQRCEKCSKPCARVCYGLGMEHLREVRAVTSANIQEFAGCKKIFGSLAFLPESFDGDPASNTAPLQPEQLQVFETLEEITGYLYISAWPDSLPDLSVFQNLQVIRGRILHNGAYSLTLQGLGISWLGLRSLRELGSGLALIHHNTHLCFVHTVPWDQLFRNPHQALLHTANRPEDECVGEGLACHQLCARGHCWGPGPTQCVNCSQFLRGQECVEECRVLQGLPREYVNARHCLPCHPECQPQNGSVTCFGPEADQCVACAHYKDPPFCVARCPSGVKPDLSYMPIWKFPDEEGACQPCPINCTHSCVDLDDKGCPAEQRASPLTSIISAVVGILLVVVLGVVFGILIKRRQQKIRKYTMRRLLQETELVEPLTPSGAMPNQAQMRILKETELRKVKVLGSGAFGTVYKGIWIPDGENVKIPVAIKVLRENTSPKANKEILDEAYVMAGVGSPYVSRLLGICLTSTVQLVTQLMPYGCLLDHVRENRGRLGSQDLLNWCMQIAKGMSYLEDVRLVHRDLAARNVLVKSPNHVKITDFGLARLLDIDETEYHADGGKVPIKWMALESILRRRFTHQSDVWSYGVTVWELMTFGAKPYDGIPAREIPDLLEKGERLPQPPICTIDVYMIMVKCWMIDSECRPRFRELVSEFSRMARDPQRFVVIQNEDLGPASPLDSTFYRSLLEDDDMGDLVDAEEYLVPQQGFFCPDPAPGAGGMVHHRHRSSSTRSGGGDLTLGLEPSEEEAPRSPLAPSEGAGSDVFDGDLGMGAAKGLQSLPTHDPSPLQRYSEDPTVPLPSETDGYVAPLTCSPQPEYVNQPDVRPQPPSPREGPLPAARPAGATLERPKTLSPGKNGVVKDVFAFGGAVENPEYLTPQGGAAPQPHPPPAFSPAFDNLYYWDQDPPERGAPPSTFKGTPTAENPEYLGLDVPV
Experiment [3] can be described thus: reduced viability of SK-BR-3 breast cancer cells – cell-based, 24 h, human, pilot screen (AID 572).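 Note: compound exposure lasted between 18 and 24 h rather than exactly 24 h; 100% = carrier-treated control wells.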 The settings on record: SK-BR-3 viability, CellTiter-Glo luminescence, at 10 µM, stronger effect = lower value. For orientation: In ATP-based viability assays light output follows the ATP content of the culture.
Experiment [4] is described as follows: HUVEC growth inhibition – cell-based, human, primary screen (AID 575;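 active = viability at or below 30% in both replicate assays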;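 note: 100% = median of untreated cell wells with 0.1% DMSO on each plate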). Conditions: HUVEC proliferation, CellTiter-Glo luminescence, 72 h; at 10 µM; stronger effect = lower value. The gist of the method:
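Test system – primary HUVEC, no more than 12 passages · Dosing – one dose, 10 µM final, 0.1% DMSO · Times – 72 h treatment at 37 °C · Measured by – ATP-based CellTiter-Glo luminescent read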

The nature of experiment [5]: H69AR cell proliferation blockers – human, duplicate replicates, primary screen (AID 580;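 active = viability at or under a set limit in both replicates, limit being median viability minus 3 SD, cut at about 48% in these data, passing the limit was not always enough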;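 note: 100% = mean luminescence of untreated wells and 0% = no signal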). Conditions: H69AR lung tumor cells viability, ATP luminescence, 72 h; at 10 µM; stronger effect = lower value.
Experiment [6] is described as follows: MRP1 drug-resistance reversers in H69AR cells – cell-based, doxorubicin co-treatment, pilot screen (AID 601;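 active = viability loss from added drug above about 55%, and viability with drug at most 40%, in both replicates, limit read from the data, passing the limit was not always enough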). Conditions: CellTiter-Glo, 72 h, at 10 µM; for differential viability (reversal): stronger effect = higher value.
A short description of experiment [7]: yeast transport mutant growth inhibition pilot in 384-well plates, post-Golgi transport modulator project (AID 636; in the data active = inhibition above about 31%). The settings on record: absorbance 615 nm, about 18 h, stronger effect = higher value.
Experiment [8] is described as follows: growth suppression of yeast trafficking mutant, preliminary HTS, modulators of trafficking downstream of Golgi apparatus project, 1536-format plate, OD 615 nm (AID 637; in the data active = inhibition above about 30%). The settings on record: yeast transport mutant growth, absorbance 615 nm, 18 h; stronger effect = higher value.
Where [9] appears, read: H69AR cells + 2 uM doxorubicin, measured here: viability with 2 uM doxorubicin, stronger effect = lower value.
Setting [10] is: H69AR cells, compound alone cytotoxicity.

`COc1ccc(CC(=O)Nc2ccc(-c3nnc(-c4ccc(C)cc4)o3)cc2)cc1`: the viability was 114% in experiment [1]; 114% (inactive) in experiment [3]; 69.9% (inactive) in experiment [4]; 4.72% (active) in experiment [5]; 4.76% in experiment [6] (setting [9]); 4.72% in experiment [6] (setting [10]). For the same molecule, the Her2 level in experiment [2] is 81.5% (inactive). Also, in experiment [6] (H69AR cells + 2 uM doxorubicin), the differential viability (reversal) is -0.04% (inactive). Besides, the inhibition is -1.58% (inactive) in experiment [7] and -1.75% (inactive) in experiment [8].

For `CCN(Cc1nc2cc(OC)c(OC)cc2c(=O)[nH]1)C(=O)c1ccc(S(=O)(=O)N(C)C)cc1`, the viability is 113% in experiment [1]; 113% (inactive) in experiment [3]; 88.2% (inactive) in experiment [4]; 109% (inactive) in experiment [5]; 98.5% in experiment [6] (setting [9]); 109% in experiment [6] (setting [10]). For the same molecule, the Her2 level in experiment [2] was 106% (inactive). In addition, in experiment [6] (H69AR cells + 2 uM doxorubicin), the differential viability (reversal) is 10.3% (inactive). For the same molecule, the figures for the inhibition in experiment [7] and in experiment [8] were -3.07% (inactive) and 3.44% (inactive), respectively.

Turning to `C1CCC2=NCCCN2CC1`, the viability in experiment [1] is 122%; in experiment [3], 122% (inactive); in experiment [4] it was 100% (inactive); in experiment [5] it was 107% (inactive); in experiment [6] (setting [9]) it was 98.4%; in experiment [6] (setting [10]) it was 107%. Besides, the Her2 level in experiment [2] was 87.5% (inactive). Also, in experiment [6] (H69AR cells + 2 uM doxorubicin), the differential viability (reversal) was 8.22% (inactive). The figures for the inhibition in experiment [7] and in experiment [8] were -7.33% (inactive) and -1.9% (inactive), respectively.

`Cc1ccc(-c2cc(C(=O)O)n[nH]2)o1`: the viability was 95.5% in experiment [1]; 95.5% (inactive) in experiment [3]; 98.7% (inactive) in experiment [4]; 99.3% (inactive) in experiment [5]; 101% in experiment [6] (setting [9]); 99.3% in experiment [6] (setting [10]). Moreover, the Her2 level in experiment [2] was 128% (inactive). Moreover, the differential viability (reversal) in experiment [6] (H69AR cells + 2 uM doxorubicin) is -1.46% (inactive). The inhibition in experiment [7] was -3.01% (inactive); in experiment [8] it was -0.16% (inactive).

For the molecule `Cc1ccc(CS(=O)(=O)CCC(=O)NCC2CCCO2)cc1` (stereo not given), the viability in experiment [1] was 96.5%; in experiment [3] it was 96.5% (inactive); in experiment [4] it was 116% (inactive); in experiment [5], 93.3% (inactive); in experiment [6] (setting [9]) it was 90.7%; in experiment [6] (setting [10]), 93.3%. Also, the Her2 level in experiment [2] was 106% (inactive). For the same molecule, the differential viability (reversal) in experiment [6] (H69AR cells + 2 uM doxorubicin) is 2.6% (inactive). The inhibition was -7.03% (inactive) in experiment [7] and 7.5% (inactive) in experiment [8].

For `COc1ccc(C2CC(C(F)(F)F)n3ncc(C(=O)NCc4cccnc4)c3N2)cc1OC` (stereo not given), the viability in experiment [1] was 86.5%; in experiment [3], 86.5% (inactive); in experiment [4], 94.2% (inactive); in experiment [5], 91.1% (inactive); in experiment [6] (setting [9]), 79.5%; in experiment [6] (setting [10]), 91.1%. The Her2 level in experiment [2] is 93% (inactive). Also, in experiment [6] (H69AR cells + 2 uM doxorubicin), the differential viability (reversal) was 11.6% (inactive). The inhibition in experiment [7] was -4.47% (inactive); in experiment [8] it was 2.33% (inactive).

As to `CCCn1cnc2c(c1=O)c1nc3ccccc3nc1n2Cc1ccccc1OC`, the viability was 99% in experiment [1]; 99% (inactive) in experiment [3]; 91.9% (inactive) in experiment [4]; 86.4% (inactive) in experiment [5]; 88.2% in experiment [6] (setting [9]); 86.4% in experiment [6] (setting [10]). Besides, the Her2 level in experiment [2] is 97% (inactive). For the same molecule, the differential viability (reversal) in experiment [6] (H69AR cells + 2 uM doxorubicin) was -1.82% (inactive). For the same molecule, the inhibition in experiment [7] is -7.11% (inactive); in experiment [8], -2.22% (inactive).

For `Cn1c2c(c(=O)n(C)c1=O)C(c1cccc(Br)c1)C1C(=O)c3ccccc3C1=N2` (stereo not given), the viability in experiment [1] was 103%; in experiment [3] it was 103% (inactive); in experiment [4] it was 72.5% (inactive); in experiment [5] it was 40.6% (active); in experiment [6] (setting [9]), 35.4%; in experiment [6] (setting [10]) it was 40.6%. For the same molecule, the Her2 level in experiment [2] was 97.5% (inactive). In addition, the differential viability (reversal) in experiment [6] (H69AR cells + 2 uM doxorubicin) is 5.16% (inactive). Also, the inhibition was 0.27% (inactive) in experiment [7] and 1.43% (inactive) in experiment [8].

For `O=C(O)COc1ccc(Oc2ccccc2)cc1`, the viability is 102% in experiment [1]; 102% (inactive) in experiment [3]; 96.1% (inactive) in experiment [4]; 109% (inactive) in experiment [5]; 96% in experiment [6] (setting [9]); 109% in experiment [6] (setting [10]). In addition, in experiment [2], the Her2 level was 106% (inactive). Besides, the differential viability (reversal) in experiment [6] (H69AR cells + 2 uM doxorubicin) was 13.3% (inactive). The inhibition in experiment [7] is 0.26% (inactive); in experiment [8] it was -3.55% (inactive).

On to `C/C(N)=C(/C#N)C(=O)COC(=O)CCSc1ccccc1`, for which the viability in experiment [1] was 97.5%; in experiment [3], 97.5% (inactive); in experiment [4], 84.4% (inactive); in experiment [5] it was 101% (inactive); in experiment [6] (setting [9]), 101%; in experiment [6] (setting [10]) it was 101%. Also, in experiment [2], the Her2 level is 89% (inactive). Besides, in experiment [6] (H69AR cells + 2 uM doxorubicin), the differential viability (reversal) was -0.045% (inactive). Also, the inhibition in experiment [7] was -0.13% (inactive); in experiment [8], 4.59% (inactive).

For the molecule `CCOC(=O)C1CCCN(C(=O)c2cc3c(=O)n4cccc(C)c4nc3n2C)C1` (stereo not given), the viability in experiment [1] was 106%; in experiment [3], 106% (inactive); in experiment [4], 108% (inactive); in experiment [5], 94.3% (inactive); in experiment [6] (setting [9]), 88.4%; in experiment [6] (setting [10]) it was 94.3%. The Her2 level in experiment [2] is 77% (inactive). Also, in experiment [6] (H69AR cells + 2 uM doxorubicin), the differential viability (reversal) was 5.81% (inactive). Besides, the inhibition is -7.3% (inactive) in experiment [7] and 2.7% (inactive) in experiment [8].

`COc1ccccc1CNC(=O)N[C@@H](Cc1ccccc1)C(=O)O`: the viability is 102% in experiment [1]; 102% (inactive) in experiment [3]; 114% (inactive) in experiment [4]; 93.2% (inactive) in experiment [5]; 81% in experiment [6] (setting [9]); 93.2% in experiment [6] (setting [10]). For the same molecule, the Her2 level in experiment [2] is 80% (inactive). Moreover, the differential viability (reversal) in experiment [6] (H69AR cells + 2 uM doxorubicin) is 12.2% (inactive). For the same molecule, the figures for the inhibition in experiment [7] and in experiment [8] were -5.81% (inactive) and 10.5% (inactive), respectively.

As to `CCOc1cc(C(=O)NCc2nnc(SCC(=O)OC)n2C)cc(OCC)c1OCC`, the viability in experiment [1] was 98%; in experiment [3] it was 98% (inactive); in experiment [4], 104% (inactive); in experiment [5] it was 95.8% (inactive); in experiment [6] (setting [9]) it was 87.5%; in experiment [6] (setting [10]) it was 95.8%. Further, in experiment [2], the Her2 level was 85% (inactive). The differential viability (reversal) in experiment [6] (H69AR cells + 2 uM doxorubicin) was 8.31% (inactive). Further, the inhibition in experiment [7] is -6.84% (inactive); in experiment [8], -2% (inactive).

On to `O=C(COc1ccccc1)NCC(c1cccs1)N1CCOCC1` (stereo not given), for which the viability in experiment [1] was 84%; in experiment [3] it was 84% (inactive); in experiment [4], 91.7% (inactive); in experiment [5], 97.7% (inactive); in experiment [6] (setting [9]), 83.4%; in experiment [6] (setting [10]), 97.7%. The Her2 level in experiment [2] is 126% (inactive). Moreover, in experiment [6] (H69AR cells + 2 uM doxorubicin), the differential viability (reversal) is 14.4% (inactive). In addition, the inhibition in experiment [7] was 1.2% (inactive); in experiment [8], -4.29% (inactive).

As a reminder, the viability is a read-out of living cells in per cent, often relative to untreated cells. The inhibition is the change of the read-out against control, counted positive when it falls.
